Assay results of several laboratories.
Lines come from different studies, so protocols differ.
PDE5A: cGMP-specific 3',5'-cyclic phosphodiesterase (PDE5A, Homo sapiens, UniProt O76074)
ARAF: Serine/threonine-protein kinase A-Raf (ARAF, Homo sapiens, UniProt P10398)
PFF0160c: Dihydroorotate dehydrogenase (quinone), mitochondrial (PFF0160c, Plasmodium falciparum, UniProt Q08210)
PPO3: PPO3 (Agaricus bisporus, UniProt C7FF04)
KDM1A: Lysine-specific histone demethylase 1A (KDM1A, Homo sapiens, UniProt O60341)
PARP1: Poly [ADP-ribose] polymerase 1 (PARP1, Homo sapiens, UniProt P09874)
AURKB: Aurora kinase B (AURKB, Homo sapiens, UniProt Q96GD4)
HDAC2: Histone deacetylase 2 (HDAC2, Homo sapiens, UniProt Q92769)
MEP1A: Meprin A subunit alpha (MEP1A, Homo sapiens, UniProt Q16819)
PDE4A: 3',5'-cyclic-AMP phosphodiesterase 4A (PDE4A, Homo sapiens, UniProt P27815)

CCN1C(=O)[C@@H]2Cc3c([nH]c4ccccc34)[C@@H](c3ccc(OC)c(OC)c3)N2C1=O gave an IC50 of 13.7 µM (PDE5A; enzyme activity; inhibitor; FP).
CN(C)CCOc1ccc(-c2nc(-c3ccncc3)c(-c3ccc4c(c3)CC/C4=N\O)[nH]2)cc1 has an IC50 of over 10 µM (ARAF; enzyme activity; inhibitor; lysate).
For CCCCc1ccc(-c2ccc(-c3cc(C(=O)O)c4cccc([N+](=O)[O-])c4n3)o2)cc1, the IC50 was 27.5 µM (Eukaryotic initiation factor 4A-I (EIF4A1, Homo sapiens, UniProt P60842); ATPase activity; inhibitor; absorbance).
For Cc1ccc(COc2ccc3c(c2)NC(=C(C#N)C(=O)c2ccc(Cl)cc2Cl)NC3=O)cc1, the IC50 was 280 µM (Cytoplasmic dynein 1 heavy chain 1 (DYNC1H1, Homo sapiens, UniProt Q14204); ATPase activity; inhibitor).
For Cc1cc(Nc2cccc(Cl)c2)n2nc(CC(C)C)nc2n1, the IC50 was over 10 µM (PFF0160c; enzyme activity; inhibitor).
With Cc1ccc(C(C)C)cc1NC(=O)COC(=O)c1cc(O)cc(O)c1 the IC50 was 20.2 µM (PPO3; enzyme activity; inhibitor).
For CC(=O)N[C@@H](CC(=O)O)C(=O)N[C@@H](CCC(=O)O)C(=O)N[C@H](C(=O)N[C@H](C=O)CC(=O)O)C(C)C, the IC50 was 0.0232 µM (Caspase-6 (CASP6, Homo sapiens, UniProt P55212); enzyme activity; inhibitor).
The IC50 of CCN1CC(=O)N2[C@H](c3ccc(OC)c(OC)c3)c3[nH]c4ccccc4c3C[C@@H]2C1=O is reported as 4.35 µM (PDE5A; enzyme activity; inhibitor; FP).
Cc1ccc(C(C)C)cc1NC(=O)COC(=O)/C=C/c1ccc(Cl)cc1 gave an IC50 of 16.7 µM (PPO3; enzyme activity; inhibitor).
Cc1ccc(N=Nc2c(N)nc(N)nc2Cl)cc1 gave an IC50 of 42 µM (PPO3; enzyme activity; inhibitor; absorbance).
CN1CCN(c2ccc(Nc3ncc4cc(C#N)c(=O)n(C5CCCC5)c4n3)cc2)CC1 has an IC50 of 0.566 µM (ARAF; enzyme activity; inhibitor).
For COC(=O)[C@H]1Cc2c([nH]c3ccccc23)[C@H](c2ccc(OC)c(OC)c2)N1C(=O)CCl, the IC50 was over 10 µM (PDE5A; enzyme activity; inhibitor; FP).
CNCCOc1nc2nc(C)cc(Nc3ccc(S(F)(F)(F)(F)F)cc3)n2n1 gave an IC50 of over 10 µM (PFF0160c; enzyme activity; inhibitor).
Cc1ccc(C(C)C)cc1NC(=O)COC(=O)c1ccc(O)cc1O has an IC50 of 1.8 µM (PPO3; enzyme activity; inhibitor).
The IC50 of CN(CCCCNC(=O)c1cc2ccccc2[nH]1)[C@@H]1Cc2cccc3[nH]c(=O)n(c23)C1 is reported as 1.94 µM (5-hydroxytryptamine receptor 2A (HTR2A, Homo sapiens, UniProt P28223); ligand displacement; radioligand).
The IC50 of CNCCOc1nc2nc(C)cc(Nc3cccc(Cl)c3)n2n1 is reported as over 10 µM (PFF0160c; enzyme activity; inhibitor).
CCCSc1nc(Sc2nnnn2C)c2nnn(CCc3c[nH]c4ccccc34)c2n1 has an IC50 of 0.253 µM (KDM1A; enzyme activity; inhibitor; fluorescence).
With O=C(Nc1ccn(Cc2ccc(O)cc2C(F)(F)F)n1)c1c(F)cccc1F the IC50 was over 10 µM (Transient receptor potential cation channel subfamily A member 1 (TRPA1, Homo sapiens, UniProt O75762); ion current; inhibitor).
N[C@@]1(C(=O)O)CC[C@]12CC[C@H]2C(=O)O has an IC50 of 18000 µM (Glutamate racemase (Helicobacter pylori J99, UniProt Q9ZLT0); enzyme activity; inhibitor).
CN1C(=O)c2c(nn(Cc3ccc(-c4cccc(F)n4)cc3)c2Nc2ccccc2)N2C1=N[C@@H]1CCC[C@@H]12 gave an IC50 of over 0.1 µM (PDE5A; enzyme activity; inhibitor).
Nc1nc(N)c(N=Nc2ccccc2[N+](=O)[O-])c(Cl)n1 has an IC50 of 24.7 µM (PPO3; enzyme activity; inhibitor; absorbance).
With Nc1cc(Nc2ccc(C(F)(F)F)cc2)n2ncnc2n1 the IC50 was 31 µM (PFF0160c; enzyme activity; inhibitor).
For Cc1cc(Nc2ccc(S(F)(F)(F)(F)F)cc2)n2nc(OCCN(C)C)nc2n1, the IC50 was over 10 µM (PFF0160c; enzyme activity; inhibitor).
Cc1cc(Nc2ccc3c(c2)CCCC3)n2ccnc2n1 has an IC50 of 0.1 µM (PFF0160c; enzyme activity; inhibitor).
Cc1[nH]ncc1C(=O)N1CCC(C)(NC(=O)c2c[nH]c(=O)c3ccccc23)C1 (stereo not shown) has an IC50 of 0.794 µM (PARP1; enzyme activity; inhibitor).
For O=C(O)CCCC(=O)N1CCN(C(=O)c2cc(Cc3n[nH]c(=O)c4ccccc34)ccc2F)CC1, the IC50 was 0.0067 µM (PARP1; enzyme activity; inhibitor).
The IC50 of Cc1cnc(Nc2ccc(N3CCN(C)CC3)cc2)nc1Nc1cccc(S(=O)(=O)NC(C)(C)C)c1 is reported as 0.033 µM (AURKB; enzyme activity; inhibitor; mobility shift).
For Cc1cc(Nc2ccc(Cl)cc2)n2[nH]c(=O)nc2n1, the IC50 was over 10 µM (PFF0160c; enzyme activity; inhibitor).
With CCCON(Cc1ccc(C(=O)NO)cc1)C(=O)Nc1ccccc1 the IC50 was 1.42 µM (HDAC2; enzyme activity; inhibitor; fluorescence).
Cc1cc(Nc2ccc(Cl)cc2)n2nc(OCCN)nc2n1 has an IC50 of over 10 µM (PFF0160c; enzyme activity; inhibitor).
Cc1cnc(-c2ccc(-c3ccc(NC(=O)Nc4c(F)cc(F)cc4F)cc3F)c3c2C(=O)NC3)[nH]1 gave an IC50 of 0.0037 µM (AURKB; enzyme activity; inhibitor).
O=C(CCN(Cc1cccnc1)Cc1ccc2c(c1)OCO2)NO gave an IC50 of 0.464 µM (MEP1A; enzyme activity; inhibitor).
CC(C)(C)N1C(=O)[C@H]2Cc3c([nH]c4ccccc34)[C@@H](c3cccnc3)N2C1=O has an IC50 of 0.41 µM (PDE5A; enzyme activity; inhibitor; FP).
With CCCSc1nc(Sc2nnnn2C)c2nnn(CCc3cccs3)c2n1 the IC50 was 0.339 µM (KDM1A; enzyme activity; inhibitor; fluorescence).
With O=C1[C@@H]2Cc3c([nH]c4ccccc34)[C@@H](c3cccnc3)N2C(=O)N1c1ccc(Cl)cc1 the IC50 was 1.25 µM (PDE5A; enzyme activity; inhibitor; FP).
The IC50 of C#CCSc1nc(Sc2nnnn2-c2cccnc2)c2nnn(Cc3ccccc3Cl)c2n1 is reported as 0.127 µM (KDM1A; enzyme activity; inhibitor; fluorescence).
COc1ccc([C@@H]2CN(C(=O)[C@@H](O)CO)C[C@@]2(C)[C@@H](C)O)cc1OC1CN(c2ccc(C)cn2)C1 has an IC50 of 9e-05 µM (PDE4A; enzyme activity; inhibitor).
COc1ccc(C2=NN(C3CCCCCC3)C(=O)[C@@H]3CC=CC[C@H]23)cc1-c1ccc(C(N)=O)cc1 (relative stereo) gave an IC50 of 0.251 µM (PDE4A; enzyme activity; inhibitor).
CNCCc1nc2nc(C)cc(Nc3cccc(Cl)c3)n2n1 gave an IC50 of over 10 µM (PFF0160c; enzyme activity; inhibitor).
For CC(C)C[C@H]1CC(=O)N[C@@H](C)C(=O)N[C@@H](CCCCCC(=O)O)C(=O)N[C@@H](Cc2c[nH]c3ccccc23)C(=O)N1, the IC50 was 0.2 µM (HDAC2; enzyme activity; inhibitor).
For CCC[C@H](NC(=O)C1CN(C)C1)c1ncc(-c2cc3ccccc3nc2OC)[nH]1, the IC50 was 0.75 µM (HDAC2; enzyme activity; inhibitor; fluorescence).
For COCCOc1nc2nc(C)cc(Nc3ccc(Cl)cc3)n2n1, the IC50 was over 10 µM (PFF0160c; enzyme activity; inhibitor).
O=C(CCN(Cc1ccc2c(c1)OCO2)Cc1ccc(Cl)cc1F)NO gave an IC50 of 0.186 µM (MEP1A; enzyme activity; inhibitor).
